Experimental data reported in article PMC7993281 (Clinical and Translational Science, 2020).

Columns and labels:
Type in all cases: in vivo, human
Single-ascending dose = settings: for Tmax / half-life / CL renal: human, oral; for Tmax / half-life: plasma
How it was run: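 Healthy men, single oral 10–2,000 mg after a 10-hour fast. The 300 mg cohort was repeated 30 min after a high-fat, high-calorie breakfast following at least 7 days washout. Plasma sampled up to 48 h; 300 mg urine collected at 0–12, 12–24 and 24–48 h. Validated LC-MS/MS with noncompartmental analysis. Fed/fasted GMR with 90% CI; Tmax compared by nonparametric median difference.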

Multiple-ascending dose = settings: for Tmax: median (range); for CL renal: urine and plasma
How it was run: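 Oral 30, 100, 300 or 1,000 mg b.i.d. for 7 days in healthy men and women, n = 8 active per dose. Plasma sampled for 12 h on Day 1, at trough on Days 2–6, and up to 72 h after the last dose. Urine collected predose Day 1 and 0–12 h on Day 7. Validated LC-MS/MS. Noncompartmental analysis gave AUCτ, accumulation index and CLR.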

[1] = test system: glucosylceramide (GlcCer) plasma concentration; test: MAD study pharmacodynamics: plasma GlcCer
How it was run: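 Healthy men and women (1:1), 8 active and 2 placebo per cohort. Oral 30, 100, 300 or 1,000 mg b.i.d. for 7 days. Morning dose after a 10-hour fast, evening dose 2 hours after dinner. Plasma sampled on Days 1, 2, 4 and 7 and at 24, 48 and 72 h after the last dose. Validated LC-MS/MS. Percent change from Day 1 predose.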

[2] = Day 7, 30 mg b.i.d., geometric mean (95% CI)
[3] = Day 7, 100 mg b.i.d., geometric mean (95% CI)
[4] = Day 7, 300 mg b.i.d., geometric mean (95% CI)
[5] = Day 7, 1,000 mg b.i.d., geometric mean (95% CI)
[6] = both, human, plasma, oral, 30 mg
[7] = both, human, plasma, oral, 100 mg
[8] = both, human, plasma, oral, 300 mg
[9] = both, human, plasma, oral, 1000 mg b.i.d.

- fraction of dose excreted unchanged in urine (Single-ascending dose; 300 mg single dose): About half
- median difference in Tmax, fed vs fasted (Single-ascending dose; 300 mg single dose, high‐fat, high‐calorie meal, 90% CI 0.50–1.70): 1 h
- Tmax (Single-ascending dose; 100 mg, single dose 100 mg, fasted, median (range)): 1.4 h
- Tmax (Single-ascending dose; 300 mg, single dose 300 mg fasted, median (range)): 0.9 h
- Tmax (Single-ascending dose; 300 mg, single dose 300 mg fed, median (range)): 2.25 h
- half-life (Single-ascending dose; 1000 mg): 11.6 h
- Tmax (Single-ascending dose; 1000 mg, single dose 1,000 mg, fasted, median (range)): 1.5 h
- Tmax (Single-ascending dose; 2000 mg, single dose 2,000 mg, fasted, median (range)): 2 h
- CL renal (Single-ascending dose; urine and plasma, 300 mg): 225 mL/min
- CL renal (Single-ascending dose; male, plasma and urine, 300 mg): 225 mL/min
- half-life (Single-ascending dose; male): ~12 h
- Tmax (Single-ascending dose; male, across single doses 10 to 2,000 mg): 0.9 to 2 h
- duration of distribution phase (Single-ascending dose; single dose): ~ 24 hours
- UPE, percentage of dose excreted unchanged in urine (Single-ascending dose; single dose 300 mg fasted, geometric mean (95% CI)): 48.74 (43.53, 54.59) %
- AI, accumulation index (Multiple-ascending dose; [2]): 1.085 (0.993, 1.185)
- UPE, percentage of dose excreted unchanged in urine (Multiple-ascending dose; [2]): 55.12 (52.08, 58.34) %
- AI, accumulation index (Multiple-ascending dose; [3]): 1.037 (0.930, 1.156)
- UPE, percentage of dose excreted unchanged in urine (Multiple-ascending dose; [3]): 53.55 (44.68, 64.19) %
- AI, accumulation index (Multiple-ascending dose; [4]): 1.101 (1.012, 1.198)
- UPE, percentage of dose excreted unchanged in urine (Multiple-ascending dose; [4]): 48.35 (40.84, 57.24) %
- AI, accumulation index (Multiple-ascending dose; [5]): 1.001 (0.942, 1.064)
- UPE, percentage of dose excreted unchanged in urine (Multiple-ascending dose; [5]): 45.54 (41.54, 49.92) %
- increased exposure (Cmax and AUCτ) in female compared to male subjects (Multiple-ascending dose; all dose groups combined, steady‐state): around 30%
- time to steady‐state concentrations (Multiple-ascending dose; b.i.d. dosing): ≤ 2 days
- accumulation after multiple doses (Multiple-ascending dose; b.i.d. for 7 days): did not accumulate
- AUC (Multiple-ascending dose; [6]): 1310 ng·h/mL
- AUC(0-t) (Multiple-ascending dose; [6]): 1200 ng·h/mL
- Cmax (Multiple-ascending dose; both, human, plasma, oral, 30 mg, Cmax, Day 7, 30 mg b.i.d., geometric mean (95% CI)): 413 ng/mL
- Tmax (Multiple-ascending dose; both, human, plasma, oral, 30 mg, Day 1, 30 mg b.i.d.): 0.9 h
- Tmax (Multiple-ascending dose; both, human, plasma, oral, 30 mg, Day 7, 30 mg b.i.d.): 0.9 h
- AUC (Multiple-ascending dose; [7]): 4650 ng·h/mL
- AUC(0-t) (Multiple-ascending dose; [7]): 4480 ng·h/mL
- Cmax (Multiple-ascending dose; both, human, plasma, oral, 100 mg, Cmax, Day 1, 100 mg b.i.d., geometric mean (95% CI)): 1340 ng/mL
- Cmax (Multiple-ascending dose; both, human, plasma, oral, 100 mg, Cmax, Day 7, 100 mg b.i.d., geometric mean (95% CI)): 1270 ng/mL
- Tmax (Multiple-ascending dose; both, human, plasma, oral, 100 mg, Day 1, 100 mg b.i.d.): 0.9 h
- Tmax (Multiple-ascending dose; both, human, plasma, oral, 100 mg, Day 7, 100 mg b.i.d.): 1.3 h
- AUC (Multiple-ascending dose; [8]): 16800 ng·h/mL
- AUC(0-t) (Multiple-ascending dose; [8]): 15200 ng·h/mL
- Cmax (Multiple-ascending dose; both, human, plasma, oral, 300 mg, Cmax, Day 1, 300 mg b.i.d., geometric mean (95% CI)): 3760 ng/mL
- Cmax (Multiple-ascending dose; both, human, plasma, oral, 300 mg, Cmax, Day 7, 300 mg b.i.d., geometric mean (95% CI)): 3990 ng/mL
- Tmax (Multiple-ascending dose; both, human, plasma, oral, 300 mg, Day 1, 300 mg b.i.d.): 1.4 h
- Tmax (Multiple-ascending dose; both, human, plasma, oral, 300 mg, Day 7, 300 mg b.i.d.): 0.9 h
- AUC (Multiple-ascending dose; [9]): 51200 ng·h/mL
- AUC(0-t) (Multiple-ascending dose; [9]): 51200 ng·h/mL
- half-life (Multiple-ascending dose; [9]): 14.7 h
- Cmax (Multiple-ascending dose; both, human, plasma, oral, 1000 mg b.i.d., Cmax, Day 1, 1,000 mg b.i.d., geometric mean (95% CI)): 10600 ng/mL
- Cmax (Multiple-ascending dose; both, human, plasma, oral, 1000 mg b.i.d., Cmax, Day 7, 1,000 mg b.i.d., geometric mean (95% CI)): 10400 ng/mL
- Tmax (Multiple-ascending dose; both, human, plasma, oral, 1000 mg b.i.d., Day 1, 1,000 mg b.i.d.): 1.45 h
- Tmax (Multiple-ascending dose; both, human, plasma, oral, 1000 mg b.i.d., Day 7, 1,000 mg b.i.d.): 2 h
- CL renal (Multiple-ascending dose; both, human, oral, 30 mg): 211 mL/min
- CL renal (Multiple-ascending dose; both, human, oral, 100 mg): 192 mL/min
- CL renal (Multiple-ascending dose; both, human, oral, 300 mg): 144 mL/min
- CL renal (Multiple-ascending dose; both, human, oral, 1000 mg b.i.d.): 148 mL/min
- dose excreted unchanged in urine (Multiple-ascending dose; doses ranging from 30 to 1,000 mg b.i.d.): ~ 50%
- Cmax (Multiple-ascending dose; female, human, plasma, oral, 1000 mg b.i.d., geometric mean Cmax in women, female subjects, 1,000 mg b.i.d. cohort, day 7): 12000 ng/mL
SMILES: CCCCCN1C[C@H](O)[C@@H](O)[C@H](O)[C@@H]1CO [sinbaglustat, (2S,3R,4R,5S)‐2‐(hydroxymethyl)‐1‐pentylpiperidine‐3,4,5‐triol]
- GlcCer during the treatment period ([1]; 30 mg b.i.d.): remained at baseline
- GlcCer increase from baseline concentration ([1]; 30 mg b.i.d., 72 hours after the last dose): 32%
- GlcCer percentage change from baseline ([1]; 100 mg b.i.d., 48 hours after the last dose): –7%
- GlcCer percentage change from baseline ([1]; 300 mg b.i.d., 72 hours after the last dose): –1%
